ChEMBL document CHEMBL1828552, “Synthesis and studies of novel 2-(4-cyano-3-trifluoromethylphenyl amino)-4-(quinoline-4-yloxy)-6-(piperazinyl/piperidinyl)-s-triazines as potential antimicrobial, antimycobacterial and anticancer agents” (2011)
Values after ≈ are worked out from the molar mass of the structure shown.

Assays:
Klebsiella pneumoniae [1] = experiment: Antibacterial activity against 10^5 CFU/mL Klebsiella pneumoniae MTCC 109 after 24 hrs by disc diffusion technique; type: functional
Method in brief: (§1)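 Disc diffusion on Mueller–Hinton agar poured 5 mm deep. The surface was swabbed with a 10⁵ CFU/mL […] suspension. Filter-paper discs 6.25 mm in diameter were soaked in compound in DMSO and placed on the agar. Plates were incubated 24 h at 37 ± 1 °C, and the inhibition zone was measured in mm. A DMSO disc served as blank.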

Shigella flexneri [2] = experiment: Antibacterial activity against 10^5 CFU/mL Shigella flexneri MTCC 1457 after 24 hrs by agar streak dilution method; type: functional; conditions: MTCC 1457, 24 h
Method in brief: (§2)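 Agar streak dilution. Stock 100 µg/mL in DMSO; graded amounts were mixed into molten nutrient agar and poured at 4–5 mm depth. Plates carried serial dilutions over […]. About 10⁵ CFU/mL of each bacterium was applied, and plates were incubated at 37 ± 1 °C for 24 h. MIC was read from the dilution series.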

Aspergillus fumigatus [3] = experiment: Antifungal activity against 10^5 CFU/mL Aspergillus fumigatus MTCC 343 after 48 hrs by disc diffusion technique; type: functional
Klebsiella pneumoniae [4] = experiment: Antibacterial activity against 10^5 CFU/mL Klebsiella pneumoniae MTCC 109 after 24 hrs by agar streak dilution method; type: functional; conditions: MTCC 109, 24 h; method in brief: as §2
Escherichia coli [5] = experiment: Antibacterial activity against 10^5 CFU/mL Escherichia coli MTCC 739 after 24 hrs by agar streak dilution method; type: functional; conditions: MTCC 739, 24 h; method in brief: as §2
Proteus vulgaris [6] = experiment: Antibacterial activity against 10^5 CFU/mL Proteus vulgaris MTCC 1771 after 24 hrs by agar streak dilution method; type: functional; conditions: MTCC 1771, 24 h; method in brief: as §2
Shigella flexneri [7] = experiment: Antibacterial activity against 10^5 CFU/mL Shigella flexneri MTCC 1457 after 24 hrs by disc diffusion technique; type: functional; method in brief: as §1
Staphylococcus aureus [8] = experiment: Antibacterial activity against 10^5 CFU/mL Staphylococcus aureus MTCC 96 after 24 hrs by agar streak dilution method; type: functional; conditions: MTCC 96, 24 h; method in brief: as §2
Staphylococcus aureus [9] = experiment: Antibacterial activity against 10^5 CFU/mL Staphylococcus aureus MTCC 96 after 24 hrs by disc diffusion technique; type: functional; method in brief: as §1
Salmonella typhi [10] = experiment: Antibacterial activity against 10^5 CFU/mL Salmonella typhi MTCC 733 after 24 hrs by agar streak dilution method; type: functional, Salmonella enterica subsp. enterica serovar Typhi; conditions: Salmonella enterica, MTCC 733, 24 h
Aspergillus niger [11] = experiment: Antifungal activity against 10^5 CFU/mL Aspergillus niger MTCC 282 after 48 hrs by agar streak dilution method; type: functional; conditions: MTCC 282, 48 h
Method in brief: (§3)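 Agar streak dilution for fungi. Stock 100 µg/mL in DMSO; graded amounts were mixed into molten Sabouraud dextrose agar and poured at 4–5 mm depth. Serial dilutions ran over […]. About 10⁵ CFU/mL inoculum was applied, with incubation at 37 ± 1 °C for 48 h. MIC was read from the dilution series.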

Candida albicans [12] = experiment: Antifungal activity against 10^5 CFU/mL Candida albicans MTCC 183 after 48 hrs by disc diffusion technique; type: functional
Bacillus cereus [13] = experiment: Antibacterial activity against 10^5 CFU/mL Bacillus cereus MTCC 619 after 24 hrs by disc diffusion technique; type: functional; method in brief: as §1
Candida albicans [14] = experiment: Antifungal activity against 10^5 CFU/mL Candida albicans MTCC 183 after 48 hrs by agar streak dilution method; type: functional; conditions: MTCC 183, 48 h; method in brief: as §3
Bacillus cereus [15] = experiment: Antibacterial activity against 10^5 CFU/mL Bacillus cereus MTCC 619 after 24 hrs by agar streak dilution method; type: functional; conditions: MTCC 619, 24 h; method in brief: as §2
Aspergillus clavatus [16] = experiment: Antifungal activity against 10^5 CFU/mL Aspergillus clavatus MTCC 1323 after 48 hrs by agar streak dilution method; type: functional; conditions: MTCC 1323, 48 h; method in brief: as §3
Pseudomonas aeruginosa [17] = experiment: Antibacterial activity against 10^5 CFU/mL Pseudomonas aeruginosa MTCC 741 after 24 hrs by disc diffusion technique; type: functional; method in brief: as §1
Aspergillus fumigatus [18] = experiment: Antifungal activity against 10^5 CFU/mL Aspergillus fumigatus MTCC 343 after 48 hrs by agar streak dilution method; type: functional; conditions: MTCC 343, 48 h; method in brief: as §3
Pseudomonas aeruginosa [19] = experiment: Antibacterial activity against 10^5 CFU/mL Pseudomonas aeruginosa MTCC 741 after 24 hrs by agar streak dilution method; type: functional; conditions: MTCC 741, 24 h; method in brief: as §2
Proteus vulgaris [20] = experiment: Antibacterial activity against 10^5 CFU/mL Proteus vulgaris MTCC 1771 after 24 hrs by disc diffusion technique; type: functional; method in brief: as §1
Salmonella typhi [21] = experiment: Antibacterial activity against 10^5 CFU/mL Salmonella typhi MTCC 733 after 24 hrs by disc diffusion technique; type: functional, Salmonella enterica subsp. enterica serovar Typhi
Method in brief: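 Disc diffusion. Mueller-Hinton agar autoclaved 120 °C 30 min, poured 5 mm deep. Surface swabbed with 10⁵ CFU/mL suspension […]. 6.25 mm filter-paper discs soaked in compound in DMSO; DMSO-only disc as blank. Incubated 37 ± 1 °C, 24 h for bacteria or 48 h for fungi. Ciprofloxacin and ketoconazole discs as reference drugs. Inhibition zone measured in mm.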

Aspergillus clavatus [22] = experiment: Antifungal activity against 10^5 CFU/mL Aspergillus clavatus MTCC 1323 after 48 hrs by disc diffusion technique; type: functional
Aspergillus niger [23] = experiment: Antifungal activity against 10^5 CFU/mL Aspergillus niger MTCC 282 after 48 hrs by disc diffusion technique; type: functional
Escherichia coli [24] = experiment: Antibacterial activity against 10^5 CFU/mL Escherichia coli MTCC 739 after 24 hrs by disc diffusion technique; type: functional; method in brief: as §1
DU-145 = experiment: Cytotoxicity against […] human DU145 cells after 48 hrs by SRB assay; type: functional; conditions: DU-145, 48 h
Method in brief: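 SRB assay in DU-145 cells grown in RPMI 1640 with 10% FBS and 2 mM L-glutamine. Cells were plated and held 24 h before addition of four 10-fold concentrations. After 48 h, cells were TCA-fixed, stained with 0.4% SRB and read at 540 nm. GI50, TGI and LC50 were derived against time-zero and control wells; each value is the mean of three experiments.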

Compound | inhibition zone (IZ) (Klebsiella pneumoniae [1]) [mm] | MIC (Shigella flexneri [2]) [µg/mL] | inhibition zone (IZ) (Aspergillus fumigatus [3]) [mm] | MIC (Klebsiella pneumoniae [4]) [µg/mL] | MIC (Escherichia coli [5]) [µg/mL] | MIC (Proteus vulgaris [6]) [µg/mL] | inhibition zone (IZ) (Shigella flexneri [7]) [mm] | MIC (Staphylococcus aureus [8]) [µg/mL] | inhibition zone (IZ) (Staphylococcus aureus [9]) [mm] | MIC (Salmonella typhi [10]) [µg/mL] | MIC (Aspergillus niger [11]) [µg/mL] | inhibition zone (IZ) (Candida albicans [12]) [mm] | inhibition zone (IZ) (Bacillus cereus [13]) [mm] | MIC (Candida albicans [14]) [µg/mL] | MIC (Bacillus cereus [15]) [µg/mL] | MIC (Aspergillus clavatus [16]) [µg/mL] | inhibition zone (IZ) (Pseudomonas aeruginosa [17]) [mm] | MIC (Aspergillus fumigatus [18]) [µg/mL] | MIC (Pseudomonas aeruginosa [19]) [µg/mL] | inhibition zone (IZ) (Proteus vulgaris [20]) [mm] | other results
N#Cc1ccc(Nc2nc(Oc3ccnc4ccccc34)nc(N3CCN(Cc4ccccc4)CC3)n2)cc1C(F)(F)F | <10 | 100 (≈ 172 µM) | <10 | 100 (≈ 172 µM) | 100 (≈ 172 µM) | 100 (≈ 172 µM) | 11 | 100 (≈ 172 µM) | 22 | 100 (≈ 172 µM) | 100 (≈ 172 µM) | <10 | 22 | 100 (≈ 172 µM) | 100 (≈ 172 µM) | 100 (≈ 172 µM) | 15 | 100 (≈ 172 µM) | 100 (≈ 172 µM) | 16 | inhibition zone (IZ) (Salmonella typhi [21]): 14 mm; inhibition zone (IZ) (Aspergillus clavatus [22]): 12 mm; inhibition zone (IZ) (Aspergillus niger [23]): <10 mm; inhibition zone (IZ) (Escherichia coli [24]): 14 mm; GI50 (DU-145): > 100 µM; LC50 (concentration giving 50% net cell kill relative to time zero) (DU-145): > 100 µM; TGI (DU-145): > 100 µM
N#Cc1ccc(Nc2nc(Oc3ccnc4ccccc34)nc(N3CCN(c4ccccc4F)CC3)n2)cc1C(F)(F)F | 26 | 25 (≈ 42.6 µM) | 25 | 12.5 (≈ 21.3 µM) | 12.5 (≈ 21.3 µM) | 6.25 (≈ 10.7 µM) | 23 | 25 (≈ 42.6 µM) | 24 | 25 (≈ 42.6 µM) | 25 (≈ 42.6 µM) | 26 | 27 | 25 (≈ 42.6 µM) | 6.25 (≈ 10.7 µM) | 50 (≈ 85.2 µM) | 22 | 25 (≈ 42.6 µM) | 50 (≈ 85.2 µM) | 25 | inhibition zone (IZ) (Salmonella typhi [21]): 24 mm; inhibition zone (IZ) (Aspergillus clavatus [22]): 24 mm; inhibition zone (IZ) (Aspergillus niger [23]): 25 mm; inhibition zone (IZ) (Escherichia coli [24]): 26 mm; GI50 (DU-145): > 100 µM; LC50 (concentration giving 50% net cell kill relative to time zero) (DU-145): > 100 µM; TGI (DU-145): > 100 µM
N#Cc1ccc(Nc2nc(Oc3ccnc4ccccc34)nc(N3CCN(c4ccccc4Cl)CC3)n2)cc1C(F)(F)F | 26 | 50 (≈ 82.9 µM) | 21 | 12.5 (≈ 20.7 µM) | 50 (≈ 82.9 µM) | 100 (≈ 166 µM) | 21 | 12.5 (≈ 20.7 µM) | 25 | 50 (≈ 82.9 µM) | 100 (≈ 166 µM) | 20 | 24 | 100 (≈ 166 µM) | 12.5 (≈ 20.7 µM) | 100 (≈ 166 µM) | 23 | 100 (≈ 166 µM) | 50 (≈ 82.9 µM) | 23 | inhibition zone (IZ) (Salmonella typhi [21]): 23 mm; inhibition zone (IZ) (Aspergillus clavatus [22]): 20 mm; inhibition zone (IZ) (Aspergillus niger [23]): 21 mm; inhibition zone (IZ) (Escherichia coli [24]): 22 mm; GI50 (DU-145): 92.6 µM; LC50 (concentration giving 50% net cell kill relative to time zero) (DU-145): > 100 µM; TGI (DU-145): > 100 µM
